Reference: ChEMBL document CHEMBL3098030, “Explorations of substituted urea functionality for the discovery of new activators of the heme-regulated inhibitor kinase” (J Med Chem, 2013)
Calls of active or inactive are those of the source. No cut-off for these calls is given here.

Columns and labels:
[1] = Cytotoxicity against human CRL2813 cells after 5 days by SRB assay; type: functional, cell-based; conditions: CRL2813, 120 h
How it was run: (§1)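 CRL-2813 melanoma or NIH/3T3 fibroblasts seeded in 96-well plates, exposed 5 days to 0.5–20 μM compound; fixed in cold 10% TCA, bound sulforhodamine B measured. % growth = 100×(T−T0)/(C−T0). IC50 derived; triplicate, three independent experiments.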

[2] = molecular target: Eukaryotic translation initiation factor 2-alpha kinase 1 (Homo sapiens) (UniProt Q9BQI3); test: Activation of HRI in human CRL-2813-pBISA-DL(ATF-4) reporter cells assessed as reduction of ternary complex at 30 uM by dual-luciferase reporter gene assay relative to control
How it was run: (§2)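 Stably transfected CRL-2813-pBISA-DL(ATF-4) reporter cells treated with compounds in dose-response; firefly and renilla luciferases read by dual glow luciferase kit. Activity = firefly/renilla (F/R) ratio normalized to DMSO-treated wells (set at 1). Triplicate points fitted to logistic sigmoidal model by nonlinear least squares; C3X = concentration giving F/R = 3, Emax = maximal F/R.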

[3] = molecular target: Eukaryotic translation initiation factor 2-alpha kinase 1 (Homo sapiens) (UniProt Q9BQI3); test: Activation of HRI in human CRL-2813-pBISA-DL(ATF-4) reporter cells assessed as concentration required to obtain F-luciferase expression/R-luciferase expression ratio 3; how it was run: as §2
[4] = molecular target: Eukaryotic translation initiation factor 2-alpha kinase 1 (Homo sapiens) (UniProt Q9BQI3); test: Activation of HRI in human CRL-2813-pBISA-DL(ATF-4) reporter cells assessed as eIF2alpha phosphorylation after 8 to 32 hrs by dual-luciferase reporter gene assay
How it was run: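 Reporter CRL-2813-pBISA-DL(ATF-4) cells incubated with compounds for 8, 16 or 32 h. Firefly/renilla luciferase ratio measured by dual luciferase assay and normalized to vehicle-treated cells.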

[5] = Antiproliferative activity against human CRL2813 cells after 3 days by SRB assay in presence of HRI-targeting siRNA; type: functional, cell-based; conditions: CRL2813, 72 h
How it was run: (§3)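 CRL-2813 cells transiently transfected (Lipofectamine 2000) with HRI-targeting or non-targeting siRNA, then treated with compound dose range; proliferation by SRB after 3 days. IC50 calculated per siRNA condition; ratio is HRI-siRNA over non-targeting IC50. Triplicate, three independent experiments; mean±S.E.M.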

[6] = Antiproliferative activity against human CRL2813 cells after 3 days by SRB assay in presence of non-targeting siRNA; type: functional, cell-based; conditions: CRL2813, 72 h; how it was run: as §3
[7] = Selectivity ratio of IC50 for mouse NIH/3T3 cells to IC50 for human CRL2813 cells; type: ADME, cell-based; conditions: NIH/3T3 cells and CRL2813 cells, read-out: Ratio IC50
NIH3T3 = test: Cytotoxicity against mouse NIH/3T3 cells after 5 days by SRB assay; type: cell-based; conditions: NIH3T3, 120 h; how it was run: as §1
[8] = molecular target: Eukaryotic translation initiation factor 2-alpha kinase 1 (Homo sapiens) (UniProt Q9BQI3); test: Activation of HRI in human CRL2813 cells assessed as reduction in cyclin D1 mRNA expression at 7.5 to 15 uM after 6 hrs by RT-PCR analysis; type: cell-based
How it was run: (§4)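 CRL-2813 cells incubated with 7.5 or 15 μM compound for 6 h; CHOP and cyclin D1 mRNA measured by real-time PCR. Each run in triplicate, mean of three independent experiments ±S.E.M.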

[9] = molecular target: Eukaryotic translation initiation factor 2-alpha kinase 1 (Homo sapiens) (UniProt Q9BQI3); test: Activation of HRI in human CRL2813 cells assessed as increase in CHOP mRNA expression at 7.5 to 15 uM after 6 hrs by RT-PCR analysis; type: cell-based; how it was run: as §4
[10] = molecular target: Eukaryotic translation initiation factor 2-alpha kinase 1 (Homo sapiens) (UniProt Q9BQI3); test: Activation of HRI in human CRL2813 cells assessed as reduction in cyclin D1 protein expression at 10 uM after 6 hrs by Western blotting analysis; type: cell-based
How it was run: (§5)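 CRL-2813 melanoma cells grown in serum-containing medium without antibiotics to 70% confluence, treated 6 h (10 μM for CHOP/cyclin D1), lysed in M-PER on ice 30 min, protein by BCA. Equal protein on SDS-PAGE, probed with anti-pS51-eIF2α rabbit mAb, anti-total eIF2α mouse mAb, anti-CHOP, anti-cyclin D1, anti-actin. Three independent experiments.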

[11] = molecular target: Eukaryotic translation initiation factor 2-alpha kinase 1 (Homo sapiens) (UniProt Q9BQI3); test: Activation of HRI in human CRL2813 cells assessed as increase in CHOP protein expression at 10 uM after 6 hrs by Western blotting analysis; type: cell-based; how it was run: as §5
[12] = molecular target: Eukaryotic translation initiation factor 2-alpha kinase 1 (Homo sapiens) (UniProt Q9BQI3); test: Activation of HRI in human CRL2813 cells assessed as eIF2alpha phosphorylation after 6 hrs by Western blotting analysis; type: cell-based; how it was run: as §5

Sequence of Eukaryotic translation initiation factor 2-alpha kinase 1 (Homo sapiens) (Q9BQI3 whole entry): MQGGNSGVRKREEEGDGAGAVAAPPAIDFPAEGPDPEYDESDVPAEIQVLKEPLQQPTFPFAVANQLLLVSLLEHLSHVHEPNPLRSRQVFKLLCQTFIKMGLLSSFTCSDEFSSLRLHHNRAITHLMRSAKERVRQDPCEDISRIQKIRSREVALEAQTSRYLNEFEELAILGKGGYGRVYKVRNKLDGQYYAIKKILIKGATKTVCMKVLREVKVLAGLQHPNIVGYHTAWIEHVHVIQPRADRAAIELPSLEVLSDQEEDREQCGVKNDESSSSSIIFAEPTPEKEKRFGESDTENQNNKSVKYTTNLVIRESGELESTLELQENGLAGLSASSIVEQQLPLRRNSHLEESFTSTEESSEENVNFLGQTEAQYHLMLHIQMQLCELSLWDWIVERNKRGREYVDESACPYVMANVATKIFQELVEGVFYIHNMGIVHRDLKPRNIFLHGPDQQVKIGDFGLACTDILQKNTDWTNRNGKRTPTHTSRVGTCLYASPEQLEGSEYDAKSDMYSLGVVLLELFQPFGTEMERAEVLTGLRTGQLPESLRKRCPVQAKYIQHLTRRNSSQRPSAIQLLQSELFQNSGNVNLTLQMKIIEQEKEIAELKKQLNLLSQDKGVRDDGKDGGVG

SMILES | Ratio [2] | Activity [3] [µM] | IC50 [1] [µM] | other results
CSc1ccc(NC(=O)N[C@H]2CC[C@H](Oc3ccc(F)cc3)CC2)cc1 | 1.07 | – | > 20 | –
O=C(Nc1cccc(C(F)(F)F)c1)N[C@H]1CCCC[C@@H]1Oc1ccc(C(F)(F)F)cc1 (relative stereo) | 5.89 | 1.7 | 3.1 | Activity [4]: Active
O=C(Nc1cccc(C(F)(F)F)c1)N[C@H]1CC[C@H](Oc2ccc(C(F)(F)F)cc2)CC1 | 25.1 | 0.3 | 0.46 | IC50 [5]: 5 µM; IC50 [6]: 0.66 µM; selectivity ratio [7]: 7.4; IC50 (NIH3T3): 3.4 µM
O=C(Nc1ccccc1C(F)(F)F)N[C@H]1CC[C@H](Oc2ccc(F)cc2)CC1 | 1.56 | – | > 20 | Activity [8]: Active; Activity [9]: Active; Activity [10]: Active; Activity [11]: Active; Activity [12]: Active
O=C(Nc1cccc(C(F)(F)F)c1)N[C@H]1CCC[C@H](Oc2ccc(C(F)(F)F)cc2)C1 (relative stereo) | 4.52 | 2.7 | 3.8 | –
COc1ccccc1NC(=O)N[C@H]1CC[C@H](Oc2ccc(F)cc2)CC1 | 1.51 | – | > 20 | –
COC(=O)c1cccc(NC(=O)N[C@H]2CC[C@H](Oc3ccc(F)cc3)CC2)c1 | 6.83 | 17.1 | 9.2 | –
O=C(Nc1cccc(C(F)(F)F)c1)N[C@H]1CC[C@H](Oc2cccc(C(F)(F)F)c2)CC1 | 26 | 1.1 | 1.3 | IC50 [5]: 4.9 µM; IC50 [6]: 1.05 µM; selectivity ratio [7]: 2.5; IC50 (NIH3T3): 3.3 µM
O=C(Nc1cccc(C(F)(F)F)c1)N[C@H]1CC[C@H](OCc2ccc(F)cc2)CC1 | 9.58 | 4.4 | 2.65 | Activity [4]: Active
COc1ccc(NC(=O)N[C@H]2CC[C@H](Oc3ccc(F)cc3)CC2)cc1 | 0.83 | – | > 20 | –
O=C(Nc1ccccc1OC(F)(F)F)N[C@H]1CC[C@H](Oc2ccc(F)cc2)CC1 | 1.41 | – | > 20 | –
COC(=O)c1ccc(NC(=O)N[C@H]2CC[C@H](Oc3ccc(F)cc3)CC2)cc1 | 3.97 | 12.8 | 11.6 | –
O=C(Nc1ccc(C(=O)O)cc1)N[C@H]1CC[C@H](Oc2ccc(F)cc2)CC1 | 3.49 | 21.2 | 11.6 | –
O=C(Nc1cccc(C(F)(F)F)c1)N[C@H]1CC[C@H](Oc2ccccc2C(F)(F)F)CC1 | 15.7 | 1.2 | 1.4 | –
O=C(Nc1cccc(C(F)(F)F)c1)N[C@H]1CC[C@H](Oc2ccc(Cl)cc2)CC1 | 6.73 | 1.6 | 2 | –
O=C(Nc1cccc([N+](=O)[O-])c1)N[C@H]1CC[C@H](Oc2ccc(F)cc2)CC1 | 7.47 | 11.4 | 6.7 | –
O=C(Nc1cccc(C(F)(F)F)c1)N[C@H]1CC[C@H](Oc2ccc(OC(F)(F)F)cc2)CC1 | 14.4 | 1.5 | 0.69 | IC50 [5]: 4.9 µM; IC50 [6]: 0.85 µM; selectivity ratio [7]: 4.9; IC50 (NIH3T3): 3.4 µM
O=C(Nc1cccc(C(F)(F)F)c1)NC1CCCCC1 | 1.87 | – | 13.2 | –
O=C(Nc1cccc(C(F)(F)F)c1)N[C@H]1CC[C@H](O)CC1 | 0.89 | – | > 20 | –
O=C(Nc1ccccc1[N+](=O)[O-])N[C@H]1CC[C@H](Oc2ccc(F)cc2)CC1 | 2.23 | – | 3.5 | –
COC(=O)c1ccccc1NC(=O)N[C@H]1CC[C@@H](Oc2ccc(F)cc2)CC1 | 3.79 | 26.2 | 14.5 | –

More lines, main results first:

Ratio [2] | Activity [3] [µM] | SMILES | IC50 [1] [µM] | other results
5.23 | 16.4 | O=C(Nc1ccccc1Br)N[C@H]1CC[C@H](Oc2ccc(F)cc2)CC1 | 7.7 | –
8.76 | 6.4 | O=C(Nc1cccc(Cl)c1)N[C@H]1CC[C@H](Oc2ccc(F)cc2)CC1 | 5.9 | –
1.29 | – | O=C(Nc1ccc(Br)cc1)N[C@H]1CC[C@H](Oc2ccc(F)cc2)CC1 | > 20 | –
1.65 | – | O=C(Nc1ccccc1)N[C@H]1CC[C@H](Oc2ccc(F)cc2)CC1 | 20 | –
1.05 | – | Cc1ccc(NC(=O)N[C@H]2CC[C@H](Oc3ccc(F)cc3)CC2)cc1 | > 20 | –
6.54 | 13.5 | O=C(Nc1cccc(F)c1)N[C@H]1CC[C@H](Oc2ccc(F)cc2)CC1 | 8.3 | Activity [8]: Active; Activity [9]: Active; Activity [10]: Active; Activity [11]: Active; Activity [12]: Active
0.92 | – | CSc1ccccc1NC(=O)N[C@H]1CC[C@H](Oc2ccc(F)cc2)CC1 | > 20 | –
9.52 | 5.7 | O=C(Nc1cccc(Br)c1)N[C@H]1CC[C@H](Oc2ccc(F)cc2)CC1 | 6.2 | –
0.88 | – | O=C(Nc1cccc(C(=O)O)c1)N[C@H]1CC[C@H](Oc2ccc(F)cc2)CC1 | > 20 | –
7.63 | 5.6 | O=C(Nc1cccc(I)c1)N[C@H]1CC[C@H](Oc2ccc(F)cc2)CC1 | 5.2 | –
3.81 | 26 | COc1cccc(NC(=O)N[C@H]2CC[C@H](Oc3ccc(F)cc3)CC2)c1 | 14 | –
1.2 | – | O=C(Nc1ccccc1C(=O)O)N[C@H]1CC[C@@H](Oc2ccc(F)cc2)CC1 | > 20 | –
6.67 | 12.2 | CSc1cccc(NC(=O)N[C@H]2CC[C@H](Oc3ccc(F)cc3)CC2)c1 | 11.1 | –
1.65 | – | O=C(Nc1ccc(Cl)cc1)N[C@H]1CC[C@H](Oc2ccc(F)cc2)CC1 | > 20 | –
5.37 | 18.5 | O=C(Nc1ccccc1Cl)N[C@H]1CC[C@H](Oc2ccc(F)cc2)CC1 | 9.1 | –
0.98 | – | O=C(Nc1ccc(F)cc1)N[C@H]1CC[C@H](Oc2ccc(F)cc2)CC1 | 20 | –
4.73 | 24.1 | Cc1cccc(NC(=O)N[C@H]2CC[C@H](Oc3ccc(F)cc3)CC2)c1 | 14.4 | –
3.25 | 18.5 | O=C(Nc1ccccc1I)N[C@H]1CC[C@H](Oc2ccc(F)cc2)CC1 | > 20 | –
2.1 | – | O=C(Nc1ccccc1F)N[C@H]1CC[C@H](Oc2ccc(F)cc2)CC1 | 17.5 | –
0.98 | – | Cc1ccccc1NC(=O)N[C@H]1CC[C@H](Oc2ccc(F)cc2)CC1 | > 20 | –
3.77 | 6.3 | O=C(Nc1ccc(I)cc1)N[C@H]1CC[C@H](Oc2ccc(F)cc2)CC1 | 10.2 | –
